Test results as given in ChEMBL document CHEMBL3585281, “Antibacterial Labdane Diterpenoids from Vitex vestita” (2015).
≈ marks a conversion by molar mass, not a printed value.

Key:
Type in all cases: functional
Enterococcus faecalis [1] = test: Antibacterial activity against Enterococcus faecalis N520 after 18 hrs by agar dilution method; conditions: N520, 18 h
Method in brief: (§1)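 Agar-dilution MIC against Gram-positive strains. Compounds in DMSO, geometric dilutions giving final 100−0.75 mg/L in Mueller Hinton agar. Strains grown 18 h at 37 °C in trypticase soy broth, diluted in sterile water, spotted by Steers inoculator (about 1000 UFC/spot). Plates incubated 18 h at 37 °C; DMSO blank; ofloxacin positive control. MIC = lowest concentration with no visible growth.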

Enterococcus faecalis [2] = test: Antibacterial activity against Enterococcus faecalis CIP 103214 after 18 hrs by agar dilution method; conditions: CIP 103214, 18 h; method in brief: as §1
[3] = test system: Staphylococcus epidermidis; test: Antibacterial activity against Staphylococcus epidermidis CIP 53124 after 18 hrs by agar dilution method; conditions: CIP 53124, 18 h; method in brief: as §1
Staphylococcus aureus [4] = test: Antibacterial activity against Staphylococcus aureus CIP 53156 after 18 hrs by agar dilution method; conditions: CIP 53156, 18 h; method in brief: as §1
Enterococcus durans = test: Antibacterial activity against Enterococcus durans CIP 104999 after 18 hrs by agar dilution method; conditions: CIP 104999, 18 h; method in brief: as §1
Enterococcus gallinarum [5] = test: Antibacterial activity against Enterococcus gallinarum CIP 105985 after 18 hrs by agar dilution method; conditions: CIP 105985, 18 h; method in brief: as §1
Mammaliicoccus sciuri = test: Antibacterial activity against Staphylococcus sciuri N993 after 18 hrs by agar dilution method; conditions: N993, 18 h; method in brief: as §1
Corynebacterium striatum = test: Antibacterial activity against Corynebacterium striatum N840 after 18 hrs by agar dilution method; conditions: N840, 18 h; method in brief: as §1
Staphylococcus aureus [6] = test: Antibacterial activity against Staphylococcus aureus ATCC 25923 after 18 hrs by agar dilution method; conditions: ATCC 25923, 18 h; method in brief: as §1
MRC5 [7] = test: Cytotoxicity against human MRC5 cells assessed as growth inhibition at 10^-5 M after 72 hrs by MTS assay relative to control; conditions: MRC5, 72 h, read-out: GI
Method in brief: (§2)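 Cells from ATCC; HCT-116 grown in RPMI 1640 and MRC5 in DMEM, each with 10% FCS and 1% glutamine, 37 °C, 5% CO2. Seeded at 2.5 × 10^3 cells/well, cultured 24 h, then exposed to compounds at 1 and 10 μM final for 72 h. MTS read-out, absorbance 490 nm; percent index from treated/control OD490 × 100, three experiments.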

Enterococcus faecalis [8] = test: Antibacterial activity against Enterococcus faecalis N518 after 18 hrs by agar dilution method; conditions: N518, 18 h; method in brief: as §1
[9] = test system: Staphylococcus saprophyticus; test: Antibacterial activity against Staphylococcus saprophyticus E260 after 18 hrs by agar dilution method; conditions: E260, 18 h; method in brief: as §1
Staphylococcus aureus [10] = test: Antibacterial activity against Staphylococcus aureus CIP 7625 after 18 hrs by agar dilution method; conditions: CIP 7625, 18 h; method in brief: as §1
MRC5 [11] = test: Cytotoxicity against human MRC5 cells assessed as growth inhibition at 10^-6 M after 72 hrs by MTS assay relative to control; conditions: MRC5, 72 h, read-out: GI; method in brief: as §2
Bacillus cereus [12] = test: Antibacterial activity against Bacillus cereus N349 after 18 hrs by agar dilution method; conditions: N349, 18 h; method in brief: as §1
Listeria innocua = test: Antibacterial activity against Listeria innocua E044 after 18 hrs by agar dilution method; conditions: E044, 18 h; method in brief: as §1
Enterococcus faecium [13] = test: Antibacterial activity against Enterococcus faecium CIP 103014 after 18 hrs by agar dilution method; conditions: CIP 103014, 18 h; method in brief: as §1
[14] = test system: Staphylococcus intermedius; test: Antibacterial activity against Staphylococcus intermedius N987 after 18 hrs by agar dilution method; conditions: N987, 18 h; method in brief: as §1
Listeria monocytogenes [15] = test: Antibacterial activity against Listeria monocytogenes N851 after 18 hrs by agar dilution method; conditions: N851, 18 h; method in brief: as §1
Enterococcus faecium [16] = test: Antibacterial activity against Enterococcus faecium CIP 107387 after 18 hrs by agar dilution method; conditions: CIP 107387, 18 h; method in brief: as §1
Staphylococcus aureus [17] = test: Antibacterial activity against Staphylococcus aureus ATCC 9144 oxford after 18 hrs by agar dilution method; method in brief: as §1
Bacillus cereus [18] = test: Antibacterial activity against Bacillus cereus N258 after 18 hrs by agar dilution method; conditions: N258, 18 h; method in brief: as §1
[19] = test system: Staphylococcus lugdunensis; test: Antibacterial activity against Staphylococcus lugdunensis ATCC 43809 after 18 hrs by agar dilution method; conditions: ATCC 43809, 18 h; method in brief: as §1
Enterococcus faecium [20] = test: Antibacterial activity against Enterococcus faecium N507 after 18 hrs by agar dilution method; conditions: N507, 18 h; method in brief: as §1
Streptococcus agalactiae = test: Antibacterial activity against Streptococcus agalactiae CIP 103227 after 18 hrs by agar dilution method; conditions: ATCC 13813, 18 h; method in brief: as §1
Enterococcus faecium [21] = test: Antibacterial activity against Enterococcus faecium N823 after 18 hrs by agar dilution method; conditions: N823, 18 h; method in brief: as §1
Listeria monocytogenes [22] = test: Antibacterial activity against Listeria monocytogenes N836 after 18 hrs by agar dilution method; conditions: N836, 18 h; method in brief: as §1
Bacillus cereus [23] = test: Antibacterial activity against Bacillus cereus CIP 6624 after 18 hrs by agar dilution method; conditions: CIP 6624, 18 h; method in brief: as §1
Enterococcus faecalis [24] = test: Antibacterial activity against Enterococcus faecalis N491 after 18 hrs by agar dilution method; conditions: N491, 18 h; method in brief: as §1
HCT-116 [25] = test: Cytotoxicity against human HCT116 cells assessed as growth inhibition at 10^-6 M after 72 hrs by MTS assay relative to control; conditions: HCT-116, 72 h, read-out: GI; method in brief: as §2
Listeria monocytogenes [26] = test: Antibacterial activity against Listeria monocytogenes N783 after 18 hrs by agar dilution method; conditions: N783, 18 h; method in brief: as §1
[27] = test system: Staphylococcus haemolyticus; test: Antibacterial activity against Staphylococcus haemolyticus CIP 8156 after 18 hrs by agar dilution method; conditions: CIP 8156, 18 h; method in brief: as §1
Enterococcus avium = test: Antibacterial activity against Enterococcus avium CIP 104053 after 18 hrs by agar dilution method; conditions: CIP 104053, 18 h; method in brief: as §1
Bacillus spizizenii = test: Antibacterial activity against Bacillus subtilis ATCC 6633 after 18 hrs by agar dilution method; conditions: ATCC 6633, 18 h; method in brief: as §1
Listeria monocytogenes [28] = test: Antibacterial activity against Listeria monocytogenes CIP 103575 after 18 hrs by agar dilution method; conditions: CIP 103575, 18 h; method in brief: as §1
Enterococcus hirae = test: Antibacterial activity against Enterococcus hirae CIP 5855 after 18 hrs by agar dilution method; conditions: CIP 5855, 18 h; method in brief: as §1
[29] = test system: Enterococcus casseliflavus; test: Antibacterial activity against Enterococcus casseliflavus CIP 103018 after 18 hrs by agar dilution method; conditions: CIP 103018, 18 h; method in brief: as §1
Staphylococcus aureus [30] = test: Antibacterial activity against Staphylococcus aureus CIP 5710 after 18 hrs by agar dilution method; conditions: CIP 5710, 18 h; method in brief: as §1
Staphylococcus aureus [31] = test: Antibacterial activity against Staphylococcus aureus CRBIP 2121 after 18 hrs by agar dilution method; conditions: CRBIP 2121, 18 h; method in brief: as §1
Enterococcus faecium [32] = test: Antibacterial activity against Enterococcus faecium N490 after 18 hrs by agar dilution method; conditions: N490, 18 h; method in brief: as §1
Enterococcus gallinarum [33] = test: Antibacterial activity against Enterococcus gallinarum N489 after 18 hrs by agar dilution method; conditions: N489, 18 h; method in brief: as §1
[34] = test system: Staphylococcus saprophyticus; test: Antibacterial activity against Staphylococcus saprophyticus CIP 76125 after 18 hrs by agar dilution method; conditions: CIP 76125, 18 h; method in brief: as §1
Enterococcus gallinarum [35] = test: Antibacterial activity against Enterococcus gallinarum N492 after 18 hrs by agar dilution method; conditions: N492, 18 h; method in brief: as §1
[36] = test system: Enterococcus casseliflavus; test: Antibacterial activity against Enterococcus casseliflavus N487 after 18 hrs by agar dilution method; conditions: N487, 18 h; method in brief: as §1
Enterococcus faecalis [37] = test: Antibacterial activity against Enterococcus faecalis CIP 104676 after 18 hrs by agar dilution method; conditions: CIP 104676, 18 h; method in brief: as §1
Staphylococcus aureus [38] = test: Antibacterial activity against Staphylococcus aureus CIP 483 after 18 hrs by agar dilution method; conditions: CIP 483, 18 h; method in brief: as §1
Staphylococcus aureus [39] = test: Antibacterial activity against Staphylococcus aureus CIP 53154 after 18 hrs by agar dilution method; conditions: CIP 53154, 18 h; method in brief: as §1
Enterococcus faecium [40] = test: Antibacterial activity against Enterococcus faecium N733 after 18 hrs by agar dilution method; conditions: N733, 18 h; method in brief: as §1
Bacillus cereus [41] = test: Antibacterial activity against Bacillus cereus N190 after 18 hrs by agar dilution method; conditions: N190, 18 h; method in brief: as §1
HCT-116 [42] = test: Cytotoxicity against human HCT116 cells assessed as growth inhibition at 10^-5 M after 72 hrs by MTS assay relative to control; conditions: HCT-116, 72 h, read-out: GI; method in brief: as §2

C=C1CC[C@H]2C(C)(C)CCC[C@]2(C)[C@H]1C[C@@H](O)C1=CC(=O)OC1O (stereo not given in full)
MIC (Enterococcus faecalis [1]): 48 µM (≈ 16.1 µg/mL) | MIC (Enterococcus faecalis [2]): 96 µM (≈ 32.1 µg/mL) | MIC [3]: 12 µM (≈ 4.01 µg/mL) | MIC (Staphylococcus aureus [4]): 12 µM (≈ 4.01 µg/mL) | MIC (Enterococcus durans): 24 µM (≈ 8.03 µg/mL) | MIC (Enterococcus gallinarum [5]): 96 µM (≈ 32.1 µg/mL) | MIC (Mammaliicoccus sciuri): 48 µM (≈ 16.1 µg/mL) | MIC (Corynebacterium striatum): 24 µM (≈ 8.03 µg/mL) | MIC (Staphylococcus aureus [6]): 24 µM (≈ 8.03 µg/mL) | inhibition of growth at 10 µM (MRC5 [7]): 95% | MIC (Enterococcus faecalis [8]): 96 µM (≈ 32.1 µg/mL) | MIC [9]: 24 µM (≈ 8.03 µg/mL) | MIC (Staphylococcus aureus [10]): 24 µM (≈ 8.03 µg/mL) | inhibition of growth at 1 µM (MRC5 [11]): 22% | MIC (Bacillus cereus [12]): 6 µM (≈ 2.01 µg/mL) | MIC (Listeria innocua): 48 µM (≈ 16.1 µg/mL) | MIC (Enterococcus faecium [13]): 96 µM (≈ 32.1 µg/mL) | MIC [14]: 12 µM (≈ 4.01 µg/mL) | MIC (Listeria monocytogenes [15]): 48 µM (≈ 16.1 µg/mL) | MIC (Enterococcus faecium [16]): 96 µM (≈ 32.1 µg/mL) | MIC (Staphylococcus aureus [17]): 24 µM (≈ 8.03 µg/mL) | MIC (Bacillus cereus [18]): 6 µM (≈ 2.01 µg/mL) | MIC [19]: 24 µM (≈ 8.03 µg/mL) | MIC (Enterococcus faecium [20]): 96 µM (≈ 32.1 µg/mL) | MIC (Streptococcus agalactiae): 12 µM (≈ 4.01 µg/mL) | MIC (Enterococcus faecium [21]): 96 µM (≈ 32.1 µg/mL) | MIC (Listeria monocytogenes [22]): 24 µM (≈ 8.03 µg/mL) | MIC (Bacillus cereus [23]): 12 µM (≈ 4.01 µg/mL) | MIC (Enterococcus faecalis [24]): 24 µM (≈ 8.03 µg/mL) | inhibition of growth at 1 µM (HCT-116 [25]): 0% | MIC (Listeria monocytogenes [26]): 48 µM (≈ 16.1 µg/mL) | MIC [27]: 6 µM (≈ 2.01 µg/mL) | MIC (Enterococcus avium): 48 µM (≈ 16.1 µg/mL) | MIC (Bacillus spizizenii): 6 µM (≈ 2.01 µg/mL) | MIC (Listeria monocytogenes [28]): 24 µM (≈ 8.03 µg/mL) | MIC (Enterococcus hirae): 96 µM (≈ 32.1 µg/mL) | MIC [29]: 96 µM (≈ 32.1 µg/mL) | MIC (Staphylococcus aureus [30]): 24 µM (≈ 8.03 µg/mL) | MIC (Staphylococcus aureus [31]): 12 µM (≈ 4.01 µg/mL) | MIC (Enterococcus faecium [32]): 48 µM (≈ 16.1 µg/mL) | MIC (Enterococcus gallinarum [33]): 24 µM (≈ 8.03 µg/mL) | MIC [34]: 24 µM (≈ 8.03 µg/mL) | MIC (Enterococcus gallinarum [35]): 48 µM (≈ 16.1 µg/mL) | MIC [36]: 96 µM (≈ 32.1 µg/mL) | MIC (Enterococcus faecalis [37]): 24 µM (≈ 8.03 µg/mL) | MIC (Staphylococcus aureus [38]): 12 µM (≈ 4.01 µg/mL) | MIC (Staphylococcus aureus [39]): 24 µM (≈ 8.03 µg/mL) | MIC (Enterococcus faecium [40]): 96 µM (≈ 32.1 µg/mL) | MIC (Bacillus cereus [41]): 6 µM (≈ 2.01 µg/mL) | inhibition of growth at 10 µM (HCT-116 [42]): 87%
